From ChEMBL document CHEMBL4321880 (J Med Chem, 2020)

How the values were obtained:
ASPC1 [1] = assay: Increase in CYP3A4 expression in CRISPR/Cas9-mediated CYP3A5 knock-out and doxycycline-induced CYP3A4 overexpressing human AsPC1 cells at 1 uM after 24 hrs by Western blot analysis; format: ADME, cell-based; conditions: aspc1, 24 h
In short: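 Overexpression was induced with 100 ng/mL doxycycline. […] Blots were probed with anti-CYP3A4 K03 (also detects CYP3A5) and β-actin, with infrared dye secondaries. Bands were normalized to actin across triplicate gels, with DMSO set as 1.0.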

ASPC1 [2] = assay: Cytotoxicity against CRISPR/Cas9-mediated CYP3A5 knock-out and lentiviral pLVX-TRE3G-ZsGreen1-CYP3A4 transduced human AsPC1 cells overexpressing CYP3A4 assessed as cell growth; format: ADME, cell-based
In short: (§1)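 Cells seeded at 10,000/well. Dox-inducible lines were induced with 100 ng/mL doxycycline, then treated 24 h later with compound at 16 two-fold dilutions (0.0003–10 μM) plus 5 μM midazolam, in 0.66% DMSO final, for 24 h. Phase-contrast confluence imaging followed. Values were normalized to six 0.66% DMSO replicates and fitted with a three-parameter log(inhibitor) vs response curve.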

CYP3A5 = CYP3A5 (Homo sapiens, UniProt P20815); assay: Inhibition of human recombinant CYP3A5 expressed in supersomes assessed as decrease in formation of D-luciferin at 1.89 uM using luciferin-IPA as substrate incubated for 10 mins in presence of NADPH by P450-Glo luminescence assay relative to control; conditions: probe luciferin-IPA
ASPC1 [3] = assay: Cytotoxicity against wild type human AsPC1 cells assessed as cell growth; format: cell-based; in short: as §1
ASPC1 [4] = assay: Cytotoxicity against CRISPR/Cas9-mediated CYP3A5 knock-out and doxycycline-induced CYP3A5 overexpressing human AsPC1 cells assessed as cell growth; format: ADME, cell-based; in short: as §1
ASPC1 [5] = assay: Cytotoxicity against CRISPR/Cas9-mediated CYP3A5 knock-out and doxycycline-induced CYP3A4 overexpressing human AsPC1 cells assessed as cell growth; format: ADME, cell-based; in short: as §1
ASPC1 [6] = assay: Cytotoxicity against CRISPR/Cas9-mediated CYP3A5 knock-out human AsPC1 cells assessed as cell growth; format: ADME, cell-based; in short: as §1
ASPC1 [7] = assay: Cytotoxicity against doxycycline-induced CYP3A5 overexpressing wild type human AsPC1 cells assessed as cell growth; format: ADME, cell-based; in short: as §1
ASPC1 [8] = assay: Cytotoxicity against CRISPR/Cas9-mediated CYP3A5 knock-out and lentiviral pLVX-TRE3G-ZsGreen1-CYP3A5 transduced human AsPC1 cells overexpressing CYP3A5 assessed as cell growth; format: ADME, cell-based; in short: as §1
ASPC1 [9] = assay: Cytotoxicity against lentiviral pLVX-TRE3G-ZsGreen1-CYP3A5 transduced wild type human AsPC1 cells overexpressing CYP3A5 assessed as cell growth; format: ADME, cell-based; in short: as §1

CYP3A5, sequence (P20815 whole entry): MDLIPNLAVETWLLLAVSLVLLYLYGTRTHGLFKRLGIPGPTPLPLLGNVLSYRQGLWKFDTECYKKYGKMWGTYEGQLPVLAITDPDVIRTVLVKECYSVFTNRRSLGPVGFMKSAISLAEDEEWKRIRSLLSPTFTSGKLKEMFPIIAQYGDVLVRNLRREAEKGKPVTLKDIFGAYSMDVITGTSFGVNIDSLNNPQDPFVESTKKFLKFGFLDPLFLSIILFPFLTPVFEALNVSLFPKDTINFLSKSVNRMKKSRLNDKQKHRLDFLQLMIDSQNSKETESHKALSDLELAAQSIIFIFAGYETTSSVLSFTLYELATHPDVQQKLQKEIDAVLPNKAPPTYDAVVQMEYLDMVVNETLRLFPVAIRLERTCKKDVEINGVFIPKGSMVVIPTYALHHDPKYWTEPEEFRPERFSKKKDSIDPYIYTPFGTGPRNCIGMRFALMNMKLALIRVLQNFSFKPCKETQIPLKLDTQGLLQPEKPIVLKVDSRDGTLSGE

CC(=O)N1CCN(c2ccc(OCC3COC(Cn4ccnc4)(c4ccc(Cl)cc4Cl)O3)cc2)CC1 (stereo not given) [KETOCONAZOLE]
Active: Activity (ASPC1 [1])
Non-Toxic: Activity (ASPC1 [2]) | Activity (ASPC1 [3]) | Activity (ASPC1 [4]) | Activity (ASPC1 [5]) | Activity (ASPC1 [6]) | Activity (ASPC1 [7]) | Activity (ASPC1 [8]) | Activity (ASPC1 [9])
100%: inhibition at 10 min, 1.89 µM (CYP3A5)
